≈ marks a conversion by molar mass, not a printed value.
Experiments:
Staphylococcus aureus [1] = test: Antibacterial activity against Staphylococcus aureus ATCC 6538 after 18 hrs; type: functional; settings: ATCC 6538, 18 h
How it was run: (§1)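 Broth microdilution in Nutrient Broth No. 2; stocks in ethanol diluted to 0.01–128 µg/ml (triclosan) or 0.25–256 µg/ml (glycosides). Overnight 37 °C NB2 cultures diluted 1 in 10^4 in saline and added to the dilutions. Incubation at 37 °C with agitation, OD read every 15 min; MIC is the lowest concentration preventing any OD rise after 18 h.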

Staphylococcus aureus [2] = test: Antibacterial activity against Staphylococcus aureus ATCC 6538P after 18 hrs; type: functional; how it was run: as §1
Staphylococcus aureus [3] = test: Antibacterial activity against Staphylococcus aureus ATCC 9144 after 18 hrs; type: functional; settings: ATCC 9144, 18 h; how it was run: as §1
Staphylococcus aureus [4] = test: Antibacterial activity against Staphylococcus aureus ATCC 25923 after 18 hrs; type: functional; settings: ATCC 25923, 18 h; how it was run: as §1
Staphylococcus aureus [5] = test: Antibacterial activity against Staphylococcus aureus ATCC 29213 after 18 hrs; type: functional; settings: ATCC 29213, 18 h; how it was run: as §1
Staphylococcus aureus [6] = test: Antibacterial activity against Staphylococcus aureus NCTC 13758 after 18 hrs; type: functional; settings: NCTC 13758, 18 h; how it was run: as §1
Staphylococcus aureus [7] = test: Antibacterial activity against Staphylococcus aureus OCC 104 after 18 hrs; type: functional; settings: OCC 104, 18 h; how it was run: as §1
Staphylococcus aureus [8] = test: Antibacterial activity against Staphylococcus aureus OCC 106 after 18 hrs; type: functional; settings: OCC 106, 18 h; how it was run: as §1
[9] = system: Staphylococcus epidermidis; test: Antibacterial activity against Staphylococcus epidermidis 155 after 18 hrs; type: functional; settings: Staphylococcus epidermidis, 155, 18 h; how it was run: as §1
[10] = system: Staphylococcus epidermidis; test: Antibacterial activity against Staphylococcus epidermidis ATCC 12228 after 18 hrs; type: functional; settings: ATCC 12228, 18 h; how it was run: as §1
[11] = system: Staphylococcus epidermidis; test: Antibacterial activity against Staphylococcus epidermidis ATCC 14990 after 18 hrs; type: functional; settings: ATCC 14990, 18 h; how it was run: as §1
[12] = system: Staphylococcus haemolyticus; test: Antibacterial activity against Staphylococcus haemolyticus OCC 2223 after 18 hrs; type: functional; settings: OCC 2223, 18 h
How it was run: (§2)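 Broth microdilution in Nutrient Broth No. 2. Ethanol stocks were diluted in broth to 0.01–128 µg/ml for triclosan and 0.25–256 µg/ml for glycosides. Overnight 37°C NB2 cultures were diluted 1 in 10^4 in saline and added to the wells. Plates were incubated at 37°C with OD read every 15 min after agitation. MIC was the lowest concentration giving no OD increase at 18 h.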

[13] = system: Staphylococcus saprophyticus; test: Antibacterial activity against Staphylococcus saprophyticus ATCC 15305 after 18 hrs; type: functional; settings: ATCC 15305, 18 h; how it was run: as §2
Streptococcus agalactiae = test: Antibacterial activity against Streptococcus agalactiae OCC 182 after 18 hrs; type: functional; settings: OCC 182, 18 h; how it was run: as §2
Streptococcus pneumoniae [14] = test: Antibacterial activity against Streptococcus pneumoniae 6305 after 18 hrs; type: functional; settings: Streptococcus pneumoniae, 6305, 18 h; how it was run: as §2
Streptococcus pneumoniae [15] = test: Antibacterial activity against Streptococcus pneumoniae ATCC 49619 after 18 hrs; type: functional; settings: ATCC 49619, 18 h; how it was run: as §2
Streptococcus pyogenes = test: Antibacterial activity against Streptococcus pyogenes ATCC 19615 after 18 hrs; type: functional; settings: ATCC 19615, 18 h; how it was run: as §2
Streptococcus viridans = test: Antibacterial activity against Streptococcus viridans OCC 234 after 18 hrs; type: functional; settings: OCC 234, 18 h; how it was run: as §2
[16] = system: Salmonella enterica subsp. enterica serovar Abony; test: Antibacterial activity against Salmonella enterica subspecies enterica serotype Abony NCTC 6017 after 18 hrs; type: functional; settings: NCTC 6017, 18 h; how it was run: as §1
[17] = Antibacterial activity against Salmonella enterica subspecies enterica serotype Arizonae OCC 706 after 18 hrs; type: functional, Salmonella enterica subsp. enterica serovar Arizonae; settings: OCC 706, 18 h; how it was run: as §1
[18] = Antibacterial activity against Salmonella enterica subspecies enterica serotype Dublin OCC 627 after 18 hrs; type: functional, Salmonella enterica subsp. enterica serovar Dublin; settings: OCC 627, 18 h; how it was run: as §1
Salmonella enteritidis = test: Antibacterial activity against Salmonella enterica subspecies enterica serotype Enteritidis 13076 after 18 hrs; type: functional, Salmonella enterica subsp. enterica serovar Enteritidis; settings: Salmonella enterica, 13076, 18 h; how it was run: as §1
[19] = Antibacterial activity against Salmonella enterica subspecies enterica serotype Indiana OCC 597 after 18 hrs; type: functional, Salmonella enterica subsp. enterica serovar Indiana; settings: OCC 597, 18 h; how it was run: as §1
[20] = Antibacterial activity against Salmonella enterica subspecies enterica serotype Infantis OCC 2133 after 18 hrs; type: functional, Salmonella enterica subsp. enterica serovar Infantis; settings: OCC 2133, 18 h; how it was run: as §1
[21] = Antibacterial activity against Salmonella enterica subspecies enterica serotype Nottingham NCTC 7832 after 18 hrs; type: functional, Salmonella enterica subsp. enterica serovar Nottingham; settings: NCTC 7832, 18 h; how it was run: as §1
[22] = Antibacterial activity against Salmonella enterica subspecies enterica serotype Poona NCTC 4840 after 18 hrs; type: functional, Salmonella enterica subsp. enterica serovar Poona; settings: NCTC 4840, 18 h; how it was run: as §1
[23] = Antibacterial activity against Salmonella enterica subspecies enterica serotype Pullorum OCC 273 after 18 hrs; type: functional, Salmonella enterica subsp. enterica serovar Pullorum; settings: OCC 273, 18 h; how it was run: as §1
Salmonella typhimurium = test: Antibacterial activity against Salmonella enterica subspecies enterica serotype typhimurium ATCC 14028 after 18 hrs; type: functional, Salmonella enterica subsp. enterica serovar Typhimurium; settings: ATCC 14028, 18 h; how it was run: as §1
[24] = Antibacterial activity against Salmonella enterica subspecies enterica serotype Virchow NCTC 5742 after 18 hrs; type: functional, Salmonella enterica subsp. enterica serovar Virchow; settings: NCTC 5742, 18 h; how it was run: as §1

## OC[C@H]1O[C@H](Oc2cc(Cl)ccc2Oc2ccc(Cl)cc2Cl)[C@@H](O)[C@@H](O)[C@@H]1O
Staphylococcus aureus [1]
  MIC: 2 to 8 µg/mL (≈ 4.43 to 17.7 µM)
Staphylococcus aureus [2]
  MIC: 2 to 8 µg/mL (≈ 4.43 to 17.7 µM)
Staphylococcus aureus [3]
  MIC: 2 to 8 µg/mL (≈ 4.43 to 17.7 µM)
Staphylococcus aureus [4]
  MIC: 2 to 8 µg/mL (≈ 4.43 to 17.7 µM)
Staphylococcus aureus [5]
  MIC: 2 to 8 µg/mL (≈ 4.43 to 17.7 µM)
Staphylococcus aureus [6]
  MIC: 2 to 8 µg/mL (≈ 4.43 to 17.7 µM)
Staphylococcus aureus [7]
  MIC: 2 to 8 µg/mL (≈ 4.43 to 17.7 µM)
Staphylococcus aureus [8]
  MIC: 2 to 8 µg/mL (≈ 4.43 to 17.7 µM)
[9]
  MIC: 4 to 8 µg/mL (≈ 8.86 to 17.7 µM)
[10]
  MIC: 4 to 8 µg/mL (≈ 8.86 to 17.7 µM)
[11]
  MIC: 4 to 8 µg/mL (≈ 8.86 to 17.7 µM)
[12]
  MIC: 8 µg/mL (≈ 17.7 µM)
[13]
  MIC: 32 µg/mL (≈ 70.8 µM)
Streptococcus agalactiae
  MIC: 128 µg/mL (≈ 283 µM)
Streptococcus pneumoniae [14]
  MIC: 64 µg/mL (≈ 142 µM)
Streptococcus pneumoniae [15]
  MIC: 64 µg/mL (≈ 142 µM)
Streptococcus pyogenes
  MIC: 32 µg/mL (≈ 70.8 µM)
Streptococcus viridans
  MIC: 128 µg/mL (≈ 283 µM)
[16]
  MIC: 16 to 64 µg/mL (≈ 35.4 to 142 µM)
[17]
  MIC: 16 to 64 µg/mL (≈ 35.4 to 142 µM)
[18]
  MIC: 16 to 64 µg/mL (≈ 35.4 to 142 µM)
Salmonella enteritidis
  MIC: 16 to 64 µg/mL (≈ 35.4 to 142 µM)
[19]
  MIC: 16 to 64 µg/mL (≈ 35.4 to 142 µM)
[20]
  MIC: 16 to 64 µg/mL (≈ 35.4 to 142 µM)
[21]
  MIC: 16 to 64 µg/mL (≈ 35.4 to 142 µM)
[22]
  MIC: 16 to 64 µg/mL (≈ 35.4 to 142 µM)
[23]
  MIC: 16 to 64 µg/mL (≈ 35.4 to 142 µM)
Salmonella typhimurium
  MIC: 16 to 64 µg/mL (≈ 35.4 to 142 µM)
[24]
  MIC: 16 to 64 µg/mL (≈ 35.4 to 142 µM)
